Measurements from paper PMC11588060 (Proceedings of the National Academy of Sciences of the …, 2024).
Where a name gives a salt, the structure may show the parent alone. Read-outs that look alike come from different tables or passages of the source. Values belong to the compound of their own block, whether it stands above or below them.

Key:
MsuE = target: T1, MsuE (Pseudomonas fluorescens, UniProt Q3K9A2); assay: Fluorometric equilibrium titration of MsuE with oxidized FMN; format: binding
T1 sequence (Q3K9A2 1-187): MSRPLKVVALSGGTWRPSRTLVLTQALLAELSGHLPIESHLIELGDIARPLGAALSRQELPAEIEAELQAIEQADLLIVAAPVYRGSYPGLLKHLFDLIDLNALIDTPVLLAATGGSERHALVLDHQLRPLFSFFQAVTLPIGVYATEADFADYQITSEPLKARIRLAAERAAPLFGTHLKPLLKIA
Method in brief: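 Recombinant P. fluorescens enzyme titrated at equilibrium with oxidized FMN, binding followed by intrinsic protein fluorescence on a spectrofluorometer. FMN range: 0.2 µM to 400 µM for MsuC and MsuD, 0.033 µM to 260 µM for MsuE. The fit gave KD, total enzyme and R2. Values are ±SD from three assay replicates.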

SfnG [1] = target: T2, SfnG (Pseudomonas fluorescens, UniProt Q3KC85); assay: Surface plasmon resonance flavin binding assay, SfnG captured on NTA sensor chip
T2 sequence (Q3KC85 1-364): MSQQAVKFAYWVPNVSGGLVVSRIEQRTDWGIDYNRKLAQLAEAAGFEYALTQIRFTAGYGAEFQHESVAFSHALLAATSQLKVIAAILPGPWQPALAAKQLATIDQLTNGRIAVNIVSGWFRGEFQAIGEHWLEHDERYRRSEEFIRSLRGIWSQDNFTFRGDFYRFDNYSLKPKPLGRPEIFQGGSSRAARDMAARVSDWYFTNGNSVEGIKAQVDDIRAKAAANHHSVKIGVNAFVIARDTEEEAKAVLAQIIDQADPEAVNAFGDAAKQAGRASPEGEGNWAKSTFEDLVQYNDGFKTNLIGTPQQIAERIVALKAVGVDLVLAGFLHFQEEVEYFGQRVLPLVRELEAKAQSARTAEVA

SsuD = details: read-out: KD for FMN binding; E. coli SsuD; cited from earlier work
SfnG [2] = details: cited from earlier work
SfnG [3] = target: T2, SfnG; assay: Mixed dialkylsulfone monooxygenation endpoint assay; format: biochemical; details: 1 mM substrate, 8 µM SfnG, 1 µM MsuE, 500 µM NADH, 2 µM FMN, 30 °C, 80 min

Kd (MsuE): 0.54 ± 0.06 µM | koff (SfnG [1]): 0.42 s⁻¹ | fold decrease in KD by SPR with 1% (v/v) DMSO in the running buffer (SfnG [1]; FMN binding to SfnG, with 1% (v/v) DMSO versus without): 2.7 fold | koff (SfnG [1]; read-out: koff rate constant with DMSO2 in the running buffer): 0.00836 s⁻¹
Structure (SMILES): Cc1cc2nc3c(=O)[nH]c(=O)nc-3n(C[C@H](O)[C@H](O)[C@H](O)COP(=O)(O)O)c2cc1C [FMN, riboflavin 5´-monophosphate sodium salt]
Kd (SsuD): 10 µM

Structure (SMILES): C[S+](C)[O-] [DMSO]
SfnG activity against the compound (SfnG [2]): not active

product(s) of conversion by SfnG (1H NMR endpoint assay) (SfnG [3]): ethanesulfinate
Structure (SMILES): CCS(=O)(=O)CC [diethylsulfone]
